Assay outcomes from PubChem.
SIRT5 block: inhibitors of human sirtuin-5 desuccinylase | 330,000 compounds, 1.1% hits | Purified SirT5, succinyl-peptide AMC, trypsin-coupled fluorescence | Q9NXA8 | inhibition, % at 15 µM; in the data active = inhibition above about 15%
NSD2 inh: inhibitors of human histone methyltransferase NSD2; O96028; 310,000 compounds, 0.54% hits; inhibition, % at 12.5 µM; NSD2 peptide methylation, AlphaScreen, 120 min; AID 743445; in the data active = inhibition above about 50%
UCH37 DUB inh: human UCH37 deubiquitinating enzyme inhibition; Q9Y5K5; purified proteasome/UCH37, Ub-AMC cleavage fluorescence; inhibition, % (test concentration not listed); 330,000 compounds, 0.33% hits; AID 588478;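 active = mean inhibition over replicate wells above about 20%, limit read from the data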
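Material: Human UCH37 enzyme supplied as purified proteasome complex | Schedule: 30 min preincubation with enzyme, 25 min cleavage at room temperature | Detection: AMC fluorescence 355/460 nm | Measure: % inhibition of Ub-AMC cleavage fluorescence | Controls: Wells without proteasome as full block, compound-free enzyme plus substrate as uninhibited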
FGF22 binding: binders of recombinant human FGF22 by thermal shift; Q9HCT0; SYPRO orange fluorescence; percent of sucrose octasulfate shift, DMSO zero; 340,000 compounds, 1.5% hits; activity (Tm shift, normalised), % at 9.99 µM; AID 651658;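 active = mean Tm shift, scaled 0 neutral to 100 positive control, at about 1.3% or above, every replicate too, limit read from the data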
Casp6 inh: blocks human caspase-6 cleavage activity; inhibition, % at 12.5 µM; 350,000 compounds, 0.53% hits; purified caspase-6, Z-VEID-R110 cleavage fluorescence;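 active = mean inhibition across replicates at least about 35%, with every replicate also reaching that limit, limit read from the data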
Numbers stand for hits; . = inactive; / = no result given; ! = repeats disagree. Hits are enriched below; roughly 2.6% of the tested compounds scored in any of these assays.

SMILES	SIRT5 block	NSD2 inh	UCH37 DUB inh	FGF22 binding	Casp6 inh
O=C(NCC1CC1)[C@H]1[C@H](CO)[C@H]2Cn3c(cccc3=O)[C@@H]1N2C(=O)c1ccccc1	.	/	/	.	.
O=C(C[C@@H]1CC[C@@H](NS(=O)(=O)c2ccccc2)[C@H](CO)O1)N1CCC(Cc2ccccc2)CC1	.	/	/	.	.
CC(Oc1ccc2c(-c3ccccc3)cc(=O)oc2c1)C(=O)NC(Cc1c[nH]c2ccc(O)cc12)C(=O)O (configuration not stated)	.	/	.	.	.
COc1ccc(S(=O)(=O)N2CCCCN3[C@H](C2)[C@H](c2ccc(C#CC(C)C)cc2)[C@@H]3CO)cc1	16.0	/	/	.	.
CC(C)NC(=O)Nc1ccc2c(c1)C(=O)N([C@@H](C)CO)C[C@H](C)[C@H](CN(C)C)OCCCC[C@H](C)O2	.	/	/	.	.
COc1ccc(-c2csc(Nc3ncccc3C)n2)cc1OC	/	.	.	/	/
CS(=O)(=O)Nc1ccc(C2=NN(C(=O)c3ccccc3)C(c3cccs3)C2)cc1 (configuration not stated)	.	.	.	.	.
CCS(=O)(=O)Nc1cccc(C2=NN(C(C)=O)C(c3cccs3)C2)c1 (configuration not stated)	.	.	.	43	.
CCC(=O)Nc1ccc2c(c1)OC[C@@H](C)N(C(=O)CN(C)C)C[C@H](C)[C@H](OC)CN(C)C2=O	.	/	/	.	.
CCOc1ccc(-n2c(=S)sc3c(=O)[nH]c(SCC(=O)N4CCC(C)CC4)nc32)cc1	/	.	.	/	43
CC(=O)OCC1=C(C(=O)O)N2C(=O)C(NC(=O)COc3ccc(F)cc3)C2SC1 (configuration not stated)	.	.	.	.	.
CCc1ccc(-c2cn3c(n2)SCC3)cc1	.	.	.	43	.
O=S1c2ccccc2Nc2ccccc21	24.7	/	.	.	.
COc1ccc(S(=O)(=O)Nc2ccc3c(c2)C(=O)N([C@@H](C)CO)C[C@H](C)[C@@H](CN(C)C(=O)Nc2ccc(F)cc2)OCCCC[C@H](C)O3)cc1	16	/	/	.	.
COc1cccc(/C=N/Nc2nc(C)cc(=O)[nH]2)c1OC	.	.	/	.	42
NC(=O)CC(NC(=O)Cc1ccc(Cl)cc1)c1ccc(NCC2CC2)c([N+](=O)[O-])c1 (configuration not stated)	/	/	.	.	.
O=C(/C=C/c1ccccc1Cl)Nc1ccccc1	.	.	.	1.5	.
C[C@@H](NC(=O)C[C@H]1CC[C@@H]2[C@H](COC[C@H](O)CN2C(=O)Nc2ccccc2)O1)c1ccccc1	.	/	/	.	.
O=C(CCN1C(=O)/C(=C/c2ccco2)SC1=S)Nc1ccc(O)cc1C(=O)O	48.1	.	.	.	69.9
CN(Cc1ccccc1)C(=O)c1[nH]cnc1C(=O)Nc1ccc(Br)cc1F	18.0	/	/	.	.
FC(F)(F)c1cccc(NC(=S)N2CCN(c3ccccn3)CC2)c1	.	.	.	43.6	.
Cc1ncc([N+](=O)[O-])n1CCOC(=O)Nc1ccc([N+](=O)[O-])cc1	.	.	.	43.1	.
N#C[C@@H]1[C@H](c2ccccc2-c2ccccc2F)[C@@H](CO)N1C(=O)c1cccc(F)c1	18	/	/	.	.
COc1cc(S(=O)(=O)Nc2ncccc2C)c(OC)cc1Cl	/	.	.	/	/
COc1ccccc1N(CC(=O)NCCSCc1ccccc1Cl)S(C)(=O)=O	.	.	.	.	39
COc1ccccc1NS(=O)(=O)c1cc(C(=O)N2CCCC2)ccc1C	.	.	.	.	.
CC1(C(=O)O)CCCN1C(=O)c1cccc(F)c1 (configuration not stated)	.	.	/	.	.
O=C(O)COc1ccc(C=NNC(=O)c2ccc(-c3csc(Nc4ccc(Cl)cc4)n3)cc2)cc1	/	/	.	/	/
